By IC50 is commonly meant the concentration that gives 50% inhibition. For orientation: inhibition means the relative decrease from the control value, in per cent.

The first experiment deals with T1, P2X purinoceptor 7 (Homo sapiens, UniProt Q99572).
T1 sequence (Q99572 whole entry): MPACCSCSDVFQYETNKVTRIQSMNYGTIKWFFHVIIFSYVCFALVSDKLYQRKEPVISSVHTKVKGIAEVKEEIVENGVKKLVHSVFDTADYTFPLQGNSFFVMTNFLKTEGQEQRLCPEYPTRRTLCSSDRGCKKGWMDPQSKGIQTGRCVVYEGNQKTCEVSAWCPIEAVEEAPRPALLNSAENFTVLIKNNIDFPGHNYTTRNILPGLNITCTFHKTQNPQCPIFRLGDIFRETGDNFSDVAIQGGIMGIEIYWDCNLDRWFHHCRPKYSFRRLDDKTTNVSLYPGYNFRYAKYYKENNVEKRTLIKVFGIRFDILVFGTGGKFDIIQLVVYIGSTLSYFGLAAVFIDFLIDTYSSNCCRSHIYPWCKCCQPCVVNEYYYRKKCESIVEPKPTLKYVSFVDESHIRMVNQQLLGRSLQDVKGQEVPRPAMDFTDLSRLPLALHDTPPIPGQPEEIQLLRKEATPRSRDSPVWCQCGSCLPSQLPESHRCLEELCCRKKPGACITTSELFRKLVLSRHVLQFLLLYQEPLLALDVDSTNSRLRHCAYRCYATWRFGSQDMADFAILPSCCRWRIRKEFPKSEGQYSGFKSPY
The experiment in a line: Antagonist activity at human P2X7 receptor expressed in HEK293 cells assessed as inhibition of BzATP-induced ethidium bromide uptake after 2 hrs by fluorescence analysis. The experiment is classed as functional, cell-based.
Conditions: not given
`O=C(CCc1ccc(Cl)cc1)NNc1c(Cl)cncc1Cl`: the IC50 stood at 1100 nM. On the same count and under the same terms, then `O=C(NNc1c(Cl)cncc1Cl)C1C2CC3CC(C2)CC1C3` (configuration not stated), with 77 nM; and `O=C(CCCCCc1ccccc1)NNc1c(Cl)cncc1Cl`, with 1900 nM. On to `Cc1cccc(C)c1NNC(=O)CCc1ccccc1`, for which the IC50 stood at 900 nM. The same measure, in the same setting: then `O=C(CC1C2CC3CC(C2)CC1C3)NNc1c(Cl)cncc1Cl` (configuration not stated), with 340 nM.

Regarding `O=C(CCc1ccccc1)NNc1c(Cl)cccc1Cl`, the IC50 was 1400 nM. For `O=C(CCCCc1ccccc1)NNc1c(Cl)cncc1Cl`, the IC50 is 1200 nM.

For `O=C(CCCCCCc1ccccc1)NNc1c(Cl)cncc1Cl`, the IC50 worked out at 950 nM. Same read-out and setting: the result for `O=C(CC1CCCCC1)NNc1c(Cl)cncc1Cl` reads 730 nM; that for `O=C(NNc1c(Cl)cncc1Cl)C1C2CC3CC(C2)C(Br)C1C3` (configuration not stated), 4.9 nM; that for `O=C(Cc1ccccc1)NNc1c(Cl)cncc1Cl`, 1100 nM. On to `O=C(CCc1cccc2ccccc12)NNc1c(Cl)cncc1Cl`, for which the IC50 stood at 1200 nM.

As for `Cc1ccc(CCC(=O)NNc2c(Cl)cncc2Cl)cc1`, the IC50 is 1400 nM.

As to `O=C(CCC1CCCC1)NNc1c(Cl)cncc1Cl`, the IC50 came to 380 nM. As for `O=C(NNc1c(Cl)cncc1Cl)OCc1ccccc1`, the IC50 came out at 370 nM. On to `O=C(Cc1ccc(Cl)cc1Cl)NNc1c(Cl)cncc1Cl`, for which the IC50 stood at 2500 nM. The same measure, in the same setting: then `CC12CC3CC(C)(C1)CC(C(=O)NNc1c(Cl)cncc1Cl)(C3)C2`, with 13 nM; and `COc1ccc(CCC(=O)NNc2c(Cl)cncc2Cl)cc1`, with 1500 nM. In the case of `CN([C@@H](Cc1ccc(OS(=O)(=O)c2cccc3cnccc23)cc1)C(=O)N1CCN(c2ccccc2)CC1)S(=O)(=O)c1cccc2cnccc12`, the IC50 came to 280 nM. Regarding `O=C(NNc1c(Cl)cncc1Cl)C1Cc2ccccc21` (racemic), the IC50 turned out to be 320 nM. The same measure, in the same setting: then `O=C(CCc1ccc(F)cc1)NNc1c(Cl)cncc1Cl`, with 900 nM. For the compound `O=C(NNc1c(Cl)cncc1Cl)C1CCc2ccccc2C1` (racemic), the IC50 was determined as 1100 nM. Take `O=C(CCC1CCCCC1)NNc1c(Cl)cncc1Cl`: the IC50 came to 130 nM.

In the case of `O=C(Cc1ccc(Cl)cc1)NNc1c(Cl)cncc1Cl`, the IC50 came out at 620 nM. The same measure, in the same setting: then `O=C(NNc1c(Cl)cncc1Cl)C12CC3CC(CC1C3)C2`, with 1400 nM; and `O=C(CCCc1ccccc1)NNc1c(Cl)cncc1Cl`, with 770 nM; and `O=C(NNc1c(Cl)cncc1Cl)C1CC2CCC1C2` (configuration not stated), with 2800 nM. On to `O=C(NNc1c(Cl)cncc1Cl)C1Cc2ccccc2C1`, for which the IC50 is 4200 nM.

In the case of `O=C(CCc1ccccc1)NNc1c(Cl)cncc1Cl`, the IC50 stood at 650 nM. For the compound `O=C(CC1CC2CCC1C2)NNc1c(Cl)cncc1Cl` (configuration not stated), the IC50 is 210 nM. Consider `O=C(CC1CCCCCC1)NNc1c(Cl)cncc1Cl`, for which the IC50 was determined as 200 nM. Turning to `O=C(CCCC1CCCCC1)NNc1c(Cl)cncc1Cl`, the IC50 was found to be 360 nM.

In a further experiment the target is T2, P2X purinoceptor 3 (Homo sapiens) (UniProt P56373).
T2 sequence (whole entry): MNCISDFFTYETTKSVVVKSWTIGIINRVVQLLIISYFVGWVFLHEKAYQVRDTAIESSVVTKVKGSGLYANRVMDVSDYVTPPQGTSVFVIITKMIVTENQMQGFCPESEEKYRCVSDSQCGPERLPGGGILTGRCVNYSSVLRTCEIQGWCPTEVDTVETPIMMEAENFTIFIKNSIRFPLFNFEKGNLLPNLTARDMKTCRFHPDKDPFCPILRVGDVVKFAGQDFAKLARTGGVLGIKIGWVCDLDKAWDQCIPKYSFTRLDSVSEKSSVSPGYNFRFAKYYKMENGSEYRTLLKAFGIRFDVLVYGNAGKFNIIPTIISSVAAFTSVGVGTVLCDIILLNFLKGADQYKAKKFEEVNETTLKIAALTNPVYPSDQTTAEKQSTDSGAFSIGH
The experiment in a line: Antagonist activity at human P2X3 receptor expressed in Xenopus oocytes assessed as reduction in ATP-induced ion current at 10 uM. The class given is functional, cell-based. Also noted: scale not given: the % may be the effect or the level left. As to conditions: Oocyte. In a few lines:
(§1)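 Two-electrode voltage clamp on Xenopus oocytes made to express the receptor by microinjection of capped cRNA. Currents were evoked by 2 μM ATP, and the test compound was given at 10 μM. The read-out is the percent reduction of the ATP-induced ion current.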
On to `CC12CC3CC(C)(C1)CC(C(=O)NNc1c(Cl)cncc1Cl)(C3)C2`, for which the Activity was 10%.

In another experiment the target is T3, P2X purinoceptor 1 (Mus musculus) (UniProt P51576).
T3 sequence (whole entry): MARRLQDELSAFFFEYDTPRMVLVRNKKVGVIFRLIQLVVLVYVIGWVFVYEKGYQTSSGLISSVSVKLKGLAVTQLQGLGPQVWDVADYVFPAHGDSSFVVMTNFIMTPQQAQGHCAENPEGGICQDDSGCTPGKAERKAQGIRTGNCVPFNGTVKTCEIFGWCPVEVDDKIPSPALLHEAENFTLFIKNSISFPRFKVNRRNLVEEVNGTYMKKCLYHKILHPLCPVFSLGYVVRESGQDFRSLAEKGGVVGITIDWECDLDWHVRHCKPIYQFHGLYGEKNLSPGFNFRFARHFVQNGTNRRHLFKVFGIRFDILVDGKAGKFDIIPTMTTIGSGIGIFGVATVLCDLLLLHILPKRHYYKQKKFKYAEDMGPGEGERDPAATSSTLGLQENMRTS
The experiment in a line: Antagonist activity at mouse P2X1 receptor expressed in Xenopus oocytes assessed as reduction in ATP-induced ion current at 10 uM. Also noted: scale not given: the % may be the effect or the level left. The class given is functional, cell-based. The following applies: Oocyte. The gist of the method:
as §1
For `CC12CC3CC(C)(C1)CC(C(=O)NNc1c(Cl)cncc1Cl)(C3)C2`, the Activity is 10%.

In a further experiment the target is T4, P2X purinoceptor 7 (Homo sapiens) (UniProt Q99572).
T4 sequence (whole entry): T1 sequence (Q99572 whole entry)
The experiment in a line: Antagonist activity at human P2X7 receptor expressed in HEK293 cells assessed as inhibition of BzATP-induced ethidium bromide uptake at 20 uM after 2 hrs by fluorescence analysis.
Conditions: not given
The experiment is classed as functional, cell-based.
As to `O=C(Cc1ccncc1)NNc1c(Cl)cncc1Cl`, the inhibition is less than 20%.

The next experiment addresses T1, P2X purinoceptor 7. The experiment in a line: Antagonist activity at human P2X7 receptor in human THP1 cells assessed as inhibition of BzATP-induced IL-1beta release pretreated for 30 mins before bzATP challenge measured after 30 mins by ELISA.
Conditions: not given
Take `O=C(NNc1c(Cl)cncc1Cl)C1C2CC3CC(C2)CC1C3` (configuration not stated): the IC50 is 130 nM. Turning to `O=C(NNc1c(Cl)cncc1Cl)C1C2CC3CC(C2)C(Br)C1C3` (configuration not stated), the IC50 is 1.3 nM. Same read-out and setting: then `CC12CC3CC(C)(C1)CC(C(=O)NNc1c(Cl)cncc1Cl)(C3)C2`, with 9.2 nM; and `CN([C@@H](Cc1ccc(OS(=O)(=O)c2cccc3cnccc23)cc1)C(=O)N1CCN(c2ccccc2)CC1)S(=O)(=O)c1cccc2cnccc12`, with 120 nM; and `O=C(CCC1CCCCC1)NNc1c(Cl)cncc1Cl`, with 56 nM. On to `O=C(CCc1ccccc1)NNc1c(Cl)cncc1Cl`, for which the IC50 was found to be 320 nM. For the compound `O=C(CC1CCCCCC1)NNc1c(Cl)cncc1Cl`, the IC50 turned out to be 42 nM.

In the next experiment the target is T4, P2X purinoceptor 7 (Homo sapiens). The experiment in a line: Antagonist activity at human P2X7 receptor expressed in HEK293 cells assessed as inhibition of BzATP-induced ethidium bromide uptake at 10 uM after 2 hrs by fluorescence analysis.
Conditions: not given
With `Clc1cncc(Cl)c1NNCCCc1ccccc1`, the inhibition was less than 20%.

With `O=C(Cc1cccc2ccccc12)NNc1c(Cl)cncc1Cl`, the inhibition is less than 20%. In the case of `O=C(NCc1ccccc1)NNc1c(Cl)cncc1Cl`, the inhibition is less than 20%. In the case of `O=C(Cc1ccc2ccccc2c1)NNc1c(Cl)cncc1Cl`, the inhibition is less than 20%. Regarding `O=C(NNc1c(Cl)cncc1Cl)C1CC2C=CC1C2` (configuration not stated), the inhibition is less than 20%.

Turning to `O=C(NNc1c(Cl)cncc1Cl)c1ccccc1`, the inhibition is less than 20%. Take `O=C(NNc1c(Cl)cncc1Cl)c1cc2ccccc2[nH]1`: the inhibition was less than 20%.

`O=C(CCc1ccccc1)NNc1cc(Cl)nc(Cl)c1`: the inhibition is less than 20%. Still for that read-out and setting: then `O=C(CCc1ccccc1)NNc1c(F)cccc1F`, with less than 20%; and `O=C(/C=C/c1ccccc1)NNc1c(Cl)cncc1Cl`, with less than 20%. The same measure, in the same setting: the result for `O=C(CCc1ccc(O)cc1)NNc1c(Cl)cncc1Cl` reads less than 20%; that for `O=C(CCc1ccccc1)NNc1c(F)cncc1F`, less than 20%; that for `CN(Nc1c(Cl)cncc1Cl)C(=O)CCc1ccccc1`, less than 20%. For the compound `O=C(CCc1ccccc1)Nc1c(Cl)cncc1Cl`, the inhibition is less than 20%. On the same count and under the same terms, the result for `O=C(CCc1ccccc1)NNc1ccncc1` reads less than 20%.

(Values after ChEMBL document CHEMBL2046433, “Structure-activity relationships and optimization of 3,5-dichloropyridine derivatives as novel P2X(7) receptor antagonists” (J Med Chem, 2012).)
